Active and inactive are the calls of the source. The rule behind the calls is not given here.
What was measured:
[1] = target: T1, Peroxisome proliferator-activated receptor delta (Homo sapiens) (UniProt Q03181); assay: Transactivation of human GAL4-fused PPARdelta expressed in human HepG2 cells after 24 hrs by dual renilla-luciferase reporter gene assay; type: cell-based
T1 sequence (whole entry): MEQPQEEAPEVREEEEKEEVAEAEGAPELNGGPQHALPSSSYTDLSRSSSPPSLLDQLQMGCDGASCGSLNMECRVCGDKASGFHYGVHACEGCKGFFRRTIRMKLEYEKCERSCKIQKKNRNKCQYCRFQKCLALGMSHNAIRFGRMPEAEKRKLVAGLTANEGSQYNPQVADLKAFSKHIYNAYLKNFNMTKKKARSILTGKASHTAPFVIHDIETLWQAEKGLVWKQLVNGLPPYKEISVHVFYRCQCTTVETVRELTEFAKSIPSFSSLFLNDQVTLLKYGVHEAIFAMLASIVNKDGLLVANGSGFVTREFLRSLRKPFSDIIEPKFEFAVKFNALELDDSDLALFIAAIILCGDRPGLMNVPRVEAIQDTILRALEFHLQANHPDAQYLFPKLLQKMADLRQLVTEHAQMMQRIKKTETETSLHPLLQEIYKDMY
Procedure, shortened: (§1)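 HepG2 cells carried GAL4-fused human PPARγ or PPARδ, or mouse or rat PPARα, plus the 4xUAS-tk-luc reporter. Cells treated across a concentration range for 24 h. Luciferase normalized to Renilla activity and expressed as fold induction over vehicle, set as 1.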

[2] = target: T2, Peroxisome proliferator-activated receptor gamma (Homo sapiens) (UniProt P37231); assay: Transactivation of human GAL4-fused PPARgamma expressed in human HepG2 cells at 30 uM after 24 hrs by renilla luciferase reporter gene assay; type: cell-based; procedure, shortened: as §1
T2 sequence (whole entry): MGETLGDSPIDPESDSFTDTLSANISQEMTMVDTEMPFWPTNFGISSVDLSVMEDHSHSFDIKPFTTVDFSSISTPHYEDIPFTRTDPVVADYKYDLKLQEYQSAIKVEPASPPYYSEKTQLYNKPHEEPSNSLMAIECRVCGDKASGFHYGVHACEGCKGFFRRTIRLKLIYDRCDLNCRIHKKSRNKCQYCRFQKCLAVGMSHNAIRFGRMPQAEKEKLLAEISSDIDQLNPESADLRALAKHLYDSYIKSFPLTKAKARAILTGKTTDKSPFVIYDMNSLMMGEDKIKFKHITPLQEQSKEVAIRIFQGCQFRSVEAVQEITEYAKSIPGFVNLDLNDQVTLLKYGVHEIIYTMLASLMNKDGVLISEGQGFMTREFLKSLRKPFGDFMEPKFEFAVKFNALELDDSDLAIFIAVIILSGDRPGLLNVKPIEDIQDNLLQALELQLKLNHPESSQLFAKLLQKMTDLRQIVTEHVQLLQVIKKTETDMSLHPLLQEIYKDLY

[3] = target: T3, Peroxisome proliferator-activated receptor alpha (Homo sapiens) (UniProt Q07869); assay: Transactivation of human GAL4-fused PPARalpha LBD expressed in human HepG2 cells at 1 uM after 24 hrs by dual renilla-luciferase reporter gene assay relative to fenofibrate; type: cell-based
T3 sequence (whole entry): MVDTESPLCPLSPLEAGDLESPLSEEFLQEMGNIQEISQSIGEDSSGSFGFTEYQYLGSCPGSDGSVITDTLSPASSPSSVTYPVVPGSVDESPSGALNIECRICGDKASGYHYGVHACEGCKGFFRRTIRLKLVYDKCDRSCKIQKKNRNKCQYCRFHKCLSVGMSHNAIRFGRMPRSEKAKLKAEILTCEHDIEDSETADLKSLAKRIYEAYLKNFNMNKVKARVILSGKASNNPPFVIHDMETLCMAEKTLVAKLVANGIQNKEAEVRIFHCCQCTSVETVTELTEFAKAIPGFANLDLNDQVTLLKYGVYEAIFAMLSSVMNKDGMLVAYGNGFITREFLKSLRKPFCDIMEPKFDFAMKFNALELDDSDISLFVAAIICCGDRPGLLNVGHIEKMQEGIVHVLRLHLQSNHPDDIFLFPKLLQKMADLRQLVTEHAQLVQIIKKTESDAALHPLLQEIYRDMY
Procedure, shortened: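 HepG2 cells cotransfected with 4xUAS-tk-luc and pBIND-hPPARα. Cells treated 24 h with compound at 1 μM final; fenofibrate 10 μM served as reference and 0.1% DMSO as vehicle. Read-out by reporter gene luciferase assay.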

[4] = target: T3, Peroxisome proliferator-activated receptor alpha (Homo sapiens); assay: Transactivation of human PPARalpha LBD expressed in human HepG2 cells at 10 uM after 24 hrs in presence of PPARalpha antagonist by dual renilla-luciferase reporter gene assay; type: cell-based
Procedure, shortened: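 Transfected HepG2 cells (4xUAS-tk-luc plus pBIND-hPPARα) were pretreated 1 h with graded GW6471 before agonist was added at 10 μM final. Reporter luciferase was read after treatment. Percent inhibition was calculated relative to activity without GW6471, taken as 100%.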

[5] = Selectivity ratio of EC50 for rat GAL4-fused PPARalpha expressed in human HepG2 cells to EC50 for human GAL4-fused PPARalpha LBD expressed in human HepG2 cells; type: cell-based
[6] = Selectivity ratio of EC50 for mouse GAL4-fused PPARalpha expressed in human HepG2 cells to EC50 for human GAL4-fused PPARalpha LBD expressed in human HepG2 cells; type: cell-based
[7] = target: T3, Peroxisome proliferator-activated receptor alpha (Homo sapiens); assay: Transactivation of human PPARalpha in human FLC4 cells assessed as upregulation of PDK4 mRNA expression after 48 hrs by SYBR green dye-based RT-PCR analysis; type: cell-based
Procedure, shortened: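 FLC4 cells treated for 48 h with various concentrations. PDK4 mRNA measured by real-time RT-PCR, normalized to β2-microglobulin and set as 1 in vehicle. Values are means ± S.D.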

Rattus norvegicus [8] = assay: […] activity in fructose-challenged Sprague-Dawley rat assessed as increase in liver CPT1A mRNA expression at 10 mg/kg, po administered once daily via gavage for 2 weeks measured after 5 hrs fasting by SYBR green dye-based RT-PCR analysis; type: functional, organism-based
Procedure, shortened: (§2)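 Male rats were given 25% fructose in drinking water for 3 weeks. They then received 10 mg/kg/day orally in 0.5% methylcellulose (vehicle control) for 2 more weeks while fructose continued. Liver mRNA was measured by real-time RT-PCR, normalized to β2-microglobulin and set as 1 in the vehicle group. Values are means ± S.D.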

Rattus norvegicus [9] = assay: […] activity in fructose-challenged Sprague-Dawley rat assessed as reduction in serum triglyceride level at 10 mg/kg, po administered once daily via gavage for 2 weeks measured after 5 hrs fasting; type: functional, organism-based
Procedure, shortened: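 Male rats had 25% fructose in drinking water for 3 weeks, then oral dosing at 10 mg/kg/day for 2 weeks with fructose continued. The vehicle group got 0.5% methylcellulose. Serum triglyceride was measured after the 2-week treatment.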

Rattus norvegicus [10] = assay: […] activity in fructose-challenged Sprague-Dawley rat assessed as increase in liver ACADM mRNA expression at 10 mg/kg, po administered once daily via gavage for 2 weeks measured after 5 hrs fasting by SYBR green dye-based RT-PCR analysis; type: functional, organism-based; procedure, shortened: as §2
Rattus norvegicus [11] = assay: […] activity in fructose-challenged Sprague-Dawley rat assessed as increase in liver SLC25A20 mRNA expression at 10 mg/kg, po administered once daily via gavage for 2 weeks measured after 5 hrs fasting by SYBR green dye-based RT-PCR analysis; type: functional, organism-based; procedure, shortened: as §2
Rattus norvegicus [12] = assay: […] activity in fructose-challenged Sprague-Dawley rat assessed as increase in liver ACOX1 mRNA expression at 10 mg/kg, po administered once daily via gavage for 2 weeks measured after 5 hrs fasting by SYBR green dye-based RT-PCR analysis; type: functional, organism-based; procedure, shortened: as §2
[13] = target: Peroxisome proliferator-activated receptor alpha (Homo sapiens) (UniProt Q07869); assay: Displacement of fluormone pan-PPAR green from GST-tagged human PPARalpha ligand binding domain after 3 hrs by TR-FRET assay
Rattus norvegicus [14] = assay: […] activity in fructose-challenged Sprague-Dawley rat assessed as increase in liver CPT1A mRNA expression at 30 mg/kg, po administered once daily via gavage for 2 weeks measured after 5 hrs fasting by SYBR green dye-based RT-PCR analysis; type: functional, organism-based
Procedure, shortened: as §2, with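 “30” for “10”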

Rattus norvegicus [15] = assay: […] activity in fructose-challenged Sprague-Dawley rat assessed as reduction in serum triglyceride level at 30 mg/kg, po administered once daily via gavage for 2 weeks measured after 5 hrs fasting; type: functional, organism-based
Procedure, shortened: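 Male rats had 25% fructose in drinking water for 3 weeks, then oral dosing at 30 mg/kg/day for 2 weeks with fructose continued. The vehicle group got 0.5% methylcellulose. Serum triglyceride was measured after the 2-week treatment.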

Rattus norvegicus [16] = assay: […] activity in fructose-challenged Sprague-Dawley rat assessed as increase in liver ACADM mRNA expression at 30 mg/kg, po administered once daily via gavage for 2 weeks measured after 5 hrs fasting by SYBR green dye-based RT-PCR analysis; type: functional, organism-based
Procedure, shortened: as §2, with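 “30” for “10”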

Rattus norvegicus [17] = assay: […] activity in fructose-challenged Sprague-Dawley rat assessed as increase in liver SLC25A20 mRNA expression at 30 mg/kg, po administered once daily via gavage for 2 weeks measured after 5 hrs fasting by SYBR green dye-based RT-PCR analysis; type: functional, organism-based
Procedure, shortened: as §2, with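 “30” for “10”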

Rattus norvegicus [18] = assay: […] activity in fructose-challenged Sprague-Dawley rat assessed as increase in liver ACOX1 mRNA expression at 30 mg/kg, po administered once daily via gavage for 2 weeks measured after 5 hrs fasting by SYBR green dye-based RT-PCR analysis; type: functional, organism-based
Procedure, shortened: as §2, with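 “30” for “10”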

In the case of `Cc1cc(C(=O)O)c2c(C(C)C)nn(-c3ccc(Cl)cc3)c2n1`, the Activity [1] is reported as “inactive”, the Activity [2] is reported as “Active” and the activation relative to fenofibrate [3] is reported as 187. For the same compound, the Activity [4] was “inactive”, the Ratio EC50 [5] was 20 and the Ratio EC50 [6] was 20. For the same compound, the Activity [7] was “Dose-dependent effect”, the Activity (Rattus norvegicus [8]) was “Active” and the Activity (Rattus norvegicus [9]) was “Active”. For the same compound, the Activity (Rattus norvegicus [10]) was “Active”, the Activity (Rattus norvegicus [11]) was “Active” and the Activity (Rattus norvegicus [12]) was “Active”. For the same compound, the inhibition [13] was “Dose-dependent effect”.

With `CC(C)OC(=O)C(C)(C)Oc1ccc(C(=O)c2ccc(Cl)cc2)cc1` the Activity (Rattus norvegicus [14]) was “Active”, the Activity (Rattus norvegicus [15]) was “Active” and the Activity (Rattus norvegicus [16]) was “Active”. For the same compound, the Activity (Rattus norvegicus [17]) was “Active” and the Activity (Rattus norvegicus [18]) was “Active”.
